pEC50: −log10 of the molar value. In brackets after ≈: the same amount, converted by molar mass. Activity calls are given as the source filed them. The calls are words filed in the database; no cut-off is given here.
Assays:
[1] = Antiviral activity against Bovine viral diarrhea virus 1-NADL ATCC VR-534 infected in MDBK cells assessed as protection against virus-induced cytopathogenicity after 3 to 4 days by MTT assay; assay type: functional, cell-based; conditions: Bovine viral diarrhea virus isolates and strains, ATCC VR-534, MDBK
How it was run: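 Cells seeded in 96-well plates (BHK 5x10^4, MDBK 3x10^4 cells/well), grown overnight to confluence, infected at m.o.i. 0.01 (BHK for Reo-1, MDBK for BVDV); serial compound dilutions in maintenance medium with 0.5% inactivated FBS added after 1 h; viability by MTT after 3–4 days at 37°C; EC50 for 50% protection by linear regression.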

Vaccinia virus = test: Antiviral activity against Human Vaccinia virus ATCC VR-1549 infected in African green monkey Vero 76 cells assessed as reduction of virus-plaque formation after 3 days by crystal violet staining; assay type: functional, organism-based; conditions: Orthopoxvirus vaccinia, ATCC VR-1549, Vero, 72 h
[2] = system: Staphylococcus epidermidis; test: Antimicrobial activity against hospital methicillin-resistant Staphylococcus epidermidis 31/04 after 18 hrs by twofold serial microdilution method; assay type: functional; conditions: 31/04, 18 h
How it was run: (§1)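 Twofold serial microdilution in Mueller-Hinton broth. Compound stock was made in DMSO and diluted in sterile water. Tested range was 0.125–512 µg/mL. Final inoculum was 10^5 CFU/mL. Plates were incubated 18 h at 35 °C. MIC is the lowest concentration preventing visible growth.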

[3] = system: Staphylococcus epidermidis; test: Ratio of ciprofloxacin MIC to compound MIC for hospital methicillin-resistant Staphylococcus epidermidis 151/04 after 18 hrs by twofold serial microdilution method; assay type: functional
How it was run: (§2)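 Ratio of MICs for ciprofloxacin and test agent, each from twofold serial broth microdilution in Mueller-Hinton broth following CLSI guidelines. DMSO stock was diluted in sterile water to 0.125–512 µg/mL, with a final inoculum of 10^5 CFU/mL.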

[4] = Cytotoxicity against human MT4 cells; assay type: cell-based
Poliovirus 1 = test: Antiviral activity against Poliovirus type 1 ATCC VR-1562 infected in African green monkey Vero 76 cells assessed as reduction of virus-plaque formation after 2 days by crystal violet staining; assay type: functional, organism-based; conditions: Enterovirus C, ATCC VR-1562, Vero, 48 h
Proteus vulgaris = test: Antimicrobial activity against Proteus vulgaris NCTC 4635 at 400 ug after 18 hrs by disc-diffusion method; assay type: functional; conditions: for zone of inhibition at 400 µg/disc: NCTC 4635, 18 h, read-out: IZ
How it was run: (§3)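 Disc diffusion on Mueller-Hinton II agar per CLSI; 9 mm paper discs loaded with 400 µg compound from DMSO solution, dried, placed on agar; growth inhibition zone diameter read after 18 h at 35°C.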

Staphylococcus aureus [5] = test: Antimicrobial activity against Staphylococcus aureus ATCC 29213 after 18 hrs by twofold serial microdilution method; assay type: functional; conditions: ATCC 29213, 18 h
[6] = system: Staphylococcus epidermidis; test: Ratio of ciprofloxacin MIC to compound MIC for hospital methicillin-resistant Staphylococcus epidermidis 24/04 after 18 hrs by twofold serial microdilution method; assay type: functional
Human alphaherpesvirus 1 = test: Antiviral activity against Human herpesvirus 1 KOS ATCC VR-1493 infected in African green monkey Vero 76 cells assessed as reduction of virus-plaque formation after 3 days by crystal violet staining; assay type: functional, organism-based; conditions: Human alphaherpesvirus 1, KOS ATCC VR1493, Vero, 72 h
How it was run: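 Plaque reduction: Vero-76 at 2x10^5 cells/well grown to confluent monolayers, infected 2 h at 50–100 PFU/well; after removing unadsorbed virus, overlay of D-MEM, 1% inactivated FBS, 0.75% methylcellulose with or without serial compound dilutions; 3 days at 37°C, fixed and stained with crystal violet in 50% ethanol, plaques counted; EC50 by linear regression.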

Staphylococcus aureus [7] = test: Ratio of ciprofloxacin MIC to compound MIC for hospital methicillin-resistant Staphylococcus aureus 54/05 after 18 hrs by twofold serial microdilution method; assay type: functional; how it was run: as §2
Staphylococcus aureus [8] = test: Ratio of ciprofloxacin MIC to compound MIC for hospital methicillin-resistant Staphylococcus aureus 81/05 after 18 hrs by twofold serial microdilution method; assay type: functional; how it was run: as §2
Micrococcus luteus [9] = test: Antimicrobial activity against Micrococcus luteus ATCC 10240 at 400 ug after 18 hrs by disc-diffusion method; assay type: functional; conditions: ATCC 10240, 18 h, read-out: IZ; how it was run: as §3
Staphylococcus aureus [10] = test: Antimicrobial activity against Staphylococcus aureus ATCC 29213 at 400 ug after 18 hrs by disc-diffusion method; assay type: functional; conditions: ATCC 29213, 18 h, read-out: IZ; how it was run: as §3
Staphylococcus aureus [11] = test: Antimicrobial activity against Staphylococcus aureus NCTC 4163 at 400 ug after 18 hrs by disc-diffusion method; assay type: functional; conditions: NCTC 4163, 18 h, read-out: IZ; how it was run: as §3
[12] = system: Staphylococcus epidermidis; test: Ratio of ciprofloxacin MIC to compound MIC for hospital methicillin-resistant Staphylococcus epidermidis 63/04 after 18 hrs by twofold serial microdilution method; assay type: functional; how it was run: as §2
Staphylococcus aureus [13] = test: Antimicrobial activity against hospital methicillin-resistant Staphylococcus aureus 522/11 after 18 hrs by twofold serial microdilution method; assay type: functional; conditions: 522/11, 18 h; how it was run: as §1
Staphylococcus aureus [14] = test: Antimicrobial activity against Staphylococcus aureus ATCC 25923 at 400 ug after 18 hrs by disc-diffusion method; assay type: functional; conditions: ATCC 25923, 18 h, read-out: IZ; how it was run: as §3
Bacillus cereus = test: Antimicrobial activity against Bacillus cereus ATCC 11778 at 400 ug after 18 hrs by disc-diffusion method; assay type: functional; conditions: ATCC 11778, 18 h, read-out: IZ; how it was run: as §3
[15] = system: Staphylococcus epidermidis; test: Antimicrobial activity against Staphylococcus epidermidis ATCC 12228 at 400 ug after 18 hrs by disc-diffusion method; assay type: functional; conditions: ATCC 12228, 18 h, read-out: IZ; how it was run: as §3
Micrococcus luteus [16] = test: Antimicrobial activity against Micrococcus luteus ATCC 9341 at 400 ug after 18 hrs by disc-diffusion method; assay type: functional; conditions: ATCC 9341, 18 h, read-out: IZ; how it was run: as §3
[17] = system: Staphylococcus epidermidis; test: Antimicrobial activity against Staphylococcus epidermidis ATCC 12228 after 18 hrs by twofold serial microdilution method; assay type: functional; conditions: ATCC 12228, 18 h
Enterococcus hirae = test: Antimicrobial activity against Enterococcus hirae ATCC 10541 at 400 ug after 18 hrs by disc-diffusion method; assay type: functional; conditions: ATCC 10541, 18 h, read-out: IZ; how it was run: as §3
Staphylococcus aureus [18] = test: Ratio of ciprofloxacin MIC to compound MIC for hospital methicillin-resistant Staphylococcus aureus 522/11 after 18 hrs by twofold serial microdilution method; assay type: functional; how it was run: as §2
Staphylococcus aureus [19] = test: Ratio of ciprofloxacin MIC to compound MIC for hospital methicillin-resistant Staphylococcus aureus 57/05 after 18 hrs by twofold serial microdilution method; assay type: functional; how it was run: as §2
[20] = system: Staphylococcus epidermidis; test: Antimicrobial activity against hospital methicillin-resistant Staphylococcus epidermidis 63/04 after 18 hrs by twofold serial microdilution method; assay type: functional; conditions: 63/04, 18 h; how it was run: as §1
Staphylococcus aureus [21] = test: Ratio of ciprofloxacin MIC to compound MIC for hospital methicillin-resistant Staphylococcus aureus 573/11 after 18 hrs by twofold serial microdilution method; assay type: functional; how it was run: as §2
[22] = system: Staphylococcus epidermidis; test: Ratio of ciprofloxacin MIC to compound MIC for hospital methicillin-resistant Staphylococcus epidermidis 76/04 after 18 hrs by twofold serial microdilution method; assay type: functional; how it was run: as §2
[23] = system: Staphylococcus epidermidis; test: Ratio of ciprofloxacin MIC to compound MIC for hospital methicillin-resistant Staphylococcus epidermidis 62/04 after 18 hrs by twofold serial microdilution method; assay type: functional; how it was run: as §2
[24] = system: Staphylococcus epidermidis; test: Antimicrobial activity against hospital methicillin-resistant Staphylococcus epidermidis 24/04 after 18 hrs by twofold serial microdilution method; assay type: functional; conditions: 24/04, 18 h; how it was run: as §1
Staphylococcus aureus [25] = test: Antimicrobial activity against hospital methicillin-resistant Staphylococcus aureus 54/05 after 18 hrs by twofold serial microdilution method; assay type: functional; conditions: 54/05, 18 h; how it was run: as §1

Structure (SMILES)	pEC50 [1]	pEC50 (Vaccinia virus)	MIC [2]	Ratio [3]	CC50 [4]	pEC50 (Poliovirus 1)	MIC (Staphylococcus aureus [5])	Ratio [6]	pEC50 (Human alphaherpesvirus 1)	Ratio (Staphylococcus aureus [7])	Ratio (Staphylococcus aureus [8])	zone of inhibition at 400 µg/disc (Micrococcus luteus [9])	zone of inhibition at 400 µg/disc (Staphylococcus aureus [10])	zone of inhibition at 400 µg/disc (Staphylococcus aureus [11])	Ratio [12]	MIC (Staphylococcus aureus [13])	zone of inhibition at 400 µg/disc (Staphylococcus aureus [14])	zone of inhibition at 400 µg/disc (Bacillus cereus)	zone of inhibition at 400 µg/disc [15]	zone of inhibition at 400 µg/disc (Micrococcus luteus [16])	also measured
Fc1ccc(NC(=S)Nc2cccc(C(F)(F)F)c2)cc1Cl	< 4.96	< 4.70	1 µg/mL (≈ 2.87 µM)	128	8 µM	< 4.70	1 µg/mL (≈ 2.87 µM)	128	< 4.70	128	128	30 mm	30 mm	30 mm	128	0.5 µg/mL (≈ 1.43 µM)	27 mm	25 mm	30 mm	32 mm	zone of inhibition at 400 µg/disc (Proteus vulgaris): 14 mm; MIC [17]: 2 µg/mL (≈ 5.73 µM); zone of inhibition at 400 µg/disc (Enterococcus hirae): 34 mm; Ratio (Staphylococcus aureus [18]): 128; Ratio (Staphylococcus aureus [19]): 128; MIC [20]: 0.5 µg/mL (≈ 1.43 µM); Ratio (Staphylococcus aureus [21]): 128; Ratio [22]: 128; Ratio [23]: 128; MIC [24]: 1 µg/mL (≈ 2.87 µM); MIC (Staphylococcus aureus [25]): 1 µg/mL (≈ 2.87 µM)
FC(F)(F)c1cccc(NC(=S)Nc2cccc(Br)c2)c1	< 5.00	< 4.85	2 µg/mL (≈ 5.33 µM)	128	9.2 µM	< 4.85	1 µg/mL (≈ 2.67 µM)	128	< 4.85	128	128	30 mm	29 mm	28 mm	128	0.5 µg/mL (≈ 1.33 µM)	28 mm	24 mm	29 mm	33 mm	zone of inhibition at 400 µg/disc (Proteus vulgaris): 12 mm; MIC [17]: 2 µg/mL (≈ 5.33 µM); zone of inhibition at 400 µg/disc (Enterococcus hirae): 13 mm; Ratio (Staphylococcus aureus [18]): 128; Ratio (Staphylococcus aureus [19]): 128; MIC [20]: 1 µg/mL (≈ 2.67 µM); Ratio (Staphylococcus aureus [21]): 128; Ratio [22]: 128; Ratio [23]: 128; MIC [24]: 4 µg/mL (≈ 10.7 µM); MIC (Staphylococcus aureus [25]): 0.5 µg/mL (≈ 1.33 µM)
FC(F)(F)c1cccc(NC(=S)NCCc2ccccc2)c1	< 4.32	< 4.34	16 µg/mL (≈ 49.3 µM)	128	8.8 µM	< 4.34	8 µg/mL (≈ 24.7 µM)	128	< 4.34	128	128	15 mm	15 mm	15 mm	128	16 µg/mL (≈ 49.3 µM)	15 mm	16 mm	14 mm	18 mm	inhibition zone (IZ) (Proteus vulgaris): inactive; MIC [17]: 16 µg/mL (≈ 49.3 µM); zone of inhibition at 400 µg/disc (Enterococcus hirae): 17 mm; Ratio (Staphylococcus aureus [18]): 128; Ratio (Staphylococcus aureus [19]): 128; MIC [20]: 8 µg/mL (≈ 24.7 µM); Ratio (Staphylococcus aureus [21]): 128; Ratio [22]: 128; Ratio [23]: 128; MIC [24]: 16 µg/mL (≈ 49.3 µM); MIC (Staphylococcus aureus [25]): 8 µg/mL (≈ 24.7 µM)
Fc1cccc(NC(=S)Nc2cccc(C(F)(F)F)c2)c1	< 5.00	< 4.70	8 µg/mL (≈ 25.5 µM)	128	20 µM	< 4.70	8 µg/mL (≈ 25.5 µM)	128	< 4.70	128	128	21 mm	21 mm	20 mm	128	8 µg/mL (≈ 25.5 µM)	22 mm	18 mm	19 mm	23 mm	inhibition zone (IZ) (Proteus vulgaris): inactive; MIC [17]: 8 µg/mL (≈ 25.5 µM); zone of inhibition at 400 µg/disc (Enterococcus hirae): 25 mm; Ratio (Staphylococcus aureus [18]): 128; Ratio (Staphylococcus aureus [19]): 128; MIC [20]: 16 µg/mL (≈ 50.9 µM); Ratio (Staphylococcus aureus [21]): 128; Ratio [22]: 128; Ratio [23]: 128; MIC [24]: 8 µg/mL (≈ 25.5 µM); MIC (Staphylococcus aureus [25]): 8 µg/mL (≈ 25.5 µM)

Reference: ChEMBL document CHEMBL3616436, “Synthesis, cytotoxicity and antimicrobial activity of thiourea derivatives incorporating 3-(trifluoromethyl)phenyl moiety” (Eur J Med Chem, 2015)
